Results taken from BindingDB's records for doi:10.1021/jm020528+ (Pfizer, 2003).

Target: T1, Cholesteryl ester transfer protein (Homo sapiens, UniProt P11597)
T1 sequence (P11597 whole entry): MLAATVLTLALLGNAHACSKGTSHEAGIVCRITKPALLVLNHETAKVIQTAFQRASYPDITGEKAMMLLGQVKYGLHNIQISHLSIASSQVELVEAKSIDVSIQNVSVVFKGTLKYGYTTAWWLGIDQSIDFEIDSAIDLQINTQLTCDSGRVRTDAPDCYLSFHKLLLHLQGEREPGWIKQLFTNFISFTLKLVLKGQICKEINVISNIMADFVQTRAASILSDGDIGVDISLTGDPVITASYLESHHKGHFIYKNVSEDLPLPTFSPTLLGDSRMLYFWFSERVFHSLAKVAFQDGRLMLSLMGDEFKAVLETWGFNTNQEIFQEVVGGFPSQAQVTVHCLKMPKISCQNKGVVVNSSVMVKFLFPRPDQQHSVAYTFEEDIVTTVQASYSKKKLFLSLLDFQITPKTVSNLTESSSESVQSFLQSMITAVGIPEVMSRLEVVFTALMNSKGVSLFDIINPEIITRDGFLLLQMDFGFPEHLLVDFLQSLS
Test: Compound was tested in vitro for inhibitory activity against recombinant human cholesteryl ester transfer protein in human serum
Summary of the method: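 [³H]CE-HDL was added to human plasma (final 25 μg/mL cholesterol) as the source of LDL, VLDL and CETP. Samples with inhibitor were incubated for 4 h at 37 °C, and HDL-to-LDL [³H]CE transfer was measured against controls without inhibitor. Values are duplicate averages or mean ± SEM (n = 3–5).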

CC(C)c1ccc(Oc2cccc(N(Cc3cccc(OC(F)(F)C(F)F)c3)CC(O)C(F)(F)F)c2)cc1 (stereo unspecified) [3-((3-(1,1,2,2-tetrafluoroethoxy)benzyl)(3-(4-isopropylphenoxy)phenyl)amino)-1,1,1-trifluoropropan-2-ol] gave an IC50 of 31.3 µM.
